Assay results taken from ChEMBL document CHEMBL4813982, “Novel pyrazolo[4,3-d]pyrimidine microtubule targeting agents (MTAs): Synthesis, structure-activity relationship, in vitro and in vivo evaluation as antitumor agents” (Bioorg Med Chem Lett, 2021).

Key:
[1] = molecular target: T1, Tubulin (Homo sapiens) (UniProt P68371+Q9H4B7+P0DPH7+P68366+Q13509+Q71U36+P04350+Q3ZCM7+P07437+P68363+Q9BQE3+Q6PEY2+Q13885+Q9BVA1+Q9BUF5); assay: Inhibition of [3H]colchicine binding to tubulin (unknown origin) at 5 uM relative to control; type: protein-complex assay
[2] = molecular target: T1, Tubulin (Homo sapiens); assay: Inhibition of [3H]colchicine binding to tubulin (unknown origin) at 0.5 uM relative to control; type: protein-complex assay
[3] = molecular target: Tubulin; assay: Inhibition of tubulin assembly (unknown origin); type: protein-complex assay, Homo sapiens
[4] = system: OVCAR-8; assay: Antiproliferative activity against human OVCAR-8 cells; type: functional, cell-based
[5] = system: NCI/ADR-RES; assay: Antiproliferative activity against human NCI/ADR-RES cells overexpressing Pgp; type: functional, cell-based
[6] = Resistance ratio of IC50 for antiproliferative activity against human NCI/ADR-RES cells expressing Pgp to IC50 for antiproliferative activity against human OVCAR-8 cells; type: functional
How it was run: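 Resistance ratio: IC50 in Pgp-overexpressing NCI/ADR-RES cells divided by IC50 in parental OVCAR-8 cells.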

With `CSc1ccc(N(C)c2nc(Cl)nc3cnn(C)c23)cc1` the inhibition [1] was 93%, the inhibition [2] was 64% and the IC50 [3] was 820 nM. For the same molecule, the IC50 [4] was 31 nM, the IC50 [5] was 17 nM and the “Ratio IC50” value [6] was 0.54.
